Measured values reported in ChEMBL document CHEMBL3351658, “Exploring human parainfluenza virus type-1 hemagglutinin-neuraminidase as a target for inhibitor discovery” (J Med Chem, 2014).

Columns and labels:
[1] = Inhibition of hemagglutinin activity of human parainfluenza virus 1 C35 hemagglutinin-neuraminidase incubated for 20 mins in presence of chicken red blood cells; parameters: species or system Human respirovirus 1
Summary of the method: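 HI used hPIV-1 strain C-35 grown in LLC-MK2 cells, with clarified supernatant ultrafiltered ≥10-fold. Compounds were diluted in PBS, mixed with virus (1 HAU final) and held 20 min at room temperature. Ice-cold 0.5% chicken RBC were added on ice, then 1 h 30 min at 4 °C. Run in duplicate, maximum 250 µM. IC50 is the concentration matching agglutination of a 0.5 HAU virus-only well.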

[2] = test system: LLC-MK2; experiment: (§1) Cytotoxicity against rhesus monkey LLC-MK2 cells assessed as cell viability at 250 uM after 48 hrs by MTT assay; format: cell-based, Macaca mulatta; settings: llc-mk2, 48 h, 250 µM
Summary of the method: (§2)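 LLC-MK2 cells were kept in EMEM with 1% glutamine (200 mM) and 2% FBS at 37 °C under 5% CO2. They were exposed in triplicate to 250 µM of each compound for 48 h. Viability was read by MTT or AlamarBlue assay.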

[3] = test system: LLC-MK2; experiment: (§3) Cytotoxicity against rhesus monkey LLC-MK2 cells assessed as cell viability at 250 uM after 48 hrs by alamar blue assay; format: cell-based, Macaca mulatta; settings: llc-mk2, 48 h, 250 µM; summary of the method: as §2
[4] = as §1; format: cell-based, Macaca mulatta; settings: LLC-MK2 cells, read-out: Activity; summary of the method: as §2
[5] = as §3; format: cell-based, Macaca mulatta; settings: LLC-MK2 cells, read-out: Activity; summary of the method: as §2

## CC(=O)N[C@H]1[C@H]([C@H](O)[C@H](O)CO)OC(C(=O)[O-])=C[C@@H]1N=[N+]=[N-].[Na+]
[1]
  IC50: 3500 nM
[2]
  Activity: Non-toxic
[3]
  Activity: Non-toxic

## CC(=O)N[C@H]1[C@H]([C@H](O)[C@H](O)CO)OC(C(=O)[O-])=C[C@@H]1O.[Na+]
[1]
  IC50: 15900 nM
[2]
  Activity: Non-toxic
[3]
  Activity: Non-toxic

## CC(=O)N[C@H]1[C@H]([C@H](O)[C@H](O)CO)OC(C(=O)[O-])=C[C@@H]1N.[Na+]
[1]
  IC50: > 250000 nM
[2]
  Activity: Non-toxic
[3]
  Activity: Non-toxic

## CC(=O)N[C@H]1[C@H]([C@H](O)[C@H](O)CO)OC(C(=O)[O-])=C[C@@H]1NC(=N)N.[Na+]
[1]
  IC50: > 250000 nM
[2]
  Activity: Non-toxic
[3]
  Activity: Non-toxic

## CC(C)C(=O)N[C@H]1[C@H]([C@H](O)[C@H](O)CO)OC(C(=O)[O-])=C[C@@H]1N=[N+]=[N-].[Na+]
[1]
  IC50: 80 nM
[2]
  Activity: Non-toxic
[3]
  Activity: Non-toxic

## CC(C)C(=O)N[C@H]1[C@H]([C@H](O)[C@H](O)CO)OC(C(=O)O)=C[C@@H]1O
[1]
  IC50: 490 nM
[4]
  viability at 48 h, 250 µM: 93%
[5]
  viability at 48 h, 250 µM: 93%

## CC(C)C(=O)N[C@H]1[C@H]([C@H](O)[C@H](O)CO)OC(C(=O)[O-])=C[C@@H]1N.[Na+]
[1]
  IC50: 7290 nM
[2]
  Activity: Non-toxic
[3]
  Activity: Non-toxic

## CC(C)C(=O)N[C@H]1[C@H]([C@H](O)[C@H](O)CO)OC(C(=O)[O-])=C[C@@H]1NC(=N)N.[Na+]
[1]
  IC50: > 250000 nM
[2]
  Activity: Non-toxic
[3]
  Activity: Non-toxic

## [N-]=[N+]=N[C@H]1C=C(C(=O)[O-])O[C@@H]([C@H](O)[C@H](O)CO)[C@@H]1NC(=O)C1CC1.[Na+]
[1]
  IC50: 320 nM
[2]
  Activity: Non-toxic
[3]
  Activity: Non-toxic

## [N-]=[N+]=N[C@H]1C=C(C(=O)[O-])O[C@@H]([C@H](O)[C@H](O)CO)[C@@H]1NC(=O)C1CCC1.[Na+]
[1]
  IC50: 930 nM
[2]
  Activity: Non-toxic
[3]
  Activity: Non-toxic

## CCC(C)C(=O)N[C@H]1[C@H]([C@H](O)[C@H](O)CO)OC(C(=O)[O-])=C[C@@H]1N=[N+]=[N-].[Na+] (some centres not stated)
[1]
  IC50: 320 nM
[2]
  Activity: Non-toxic
[3]
  Activity: Non-toxic

## C/C=C(\C)C(=O)N[C@H]1[C@H]([C@H](O)[C@H](O)CO)OC(C(=O)[O-])=C[C@@H]1N=[N+]=[N-].[Na+]
[1]
  IC50: 3000 nM
[2]
  Activity: Non-toxic
[3]
  Activity: Non-toxic

## CC(O)C(=O)N[C@H]1[C@H]([C@H](O)[C@H](O)CO)OC(C(=O)[O-])=C[C@@H]1N=[N+]=[N-].[Na+] (some centres not stated)
[1]
  IC50: 40000 nM
[2]
  Activity: Non-toxic
[3]
  Activity: Non-toxic

## CC(CO)C(=O)N[C@H]1[C@H]([C@H](O)[C@H](O)CO)OC(C(=O)[O-])=C[C@@H]1N=[N+]=[N-].[Na+] (some centres not stated)
[1]
  IC50: 3000 nM
[2]
  Activity: Non-toxic
[3]
  Activity: Non-toxic
